We go through 22 compounds from ChEMBL document CHEMBL3085670, “Synthesis, biological evaluation and docking studies of 4-aryloxymethyl coumarins derived from substructures and degradation products of vancomycin” (2013).

Values after ≈ are worked out from the molar mass of the structure shown.

Holding throughout (assay type): functional
The subject of assay [1] is Aspergillus niger. The assay is described as follows: Ratio of fluconazole MIC to compound MIC for Aspergillus niger ATCC 9029 after 24 hrs by broth microdilution method. In general terms: Dilution methods test growth across graded concentrations, often in twofold steps.
The subject of assay [2] is Aspergillus niger. The assay is described as follows: Antifungal activity against Aspergillus niger ATCC 9029 after 24 hrs by broth microdilution method. The following applies: ATCC 9029, 24 h. Put shortly: (§1)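 Broth dilution MIC, with fluconazole as the comparator. Each drug was serially diluted tenfold in BHI broth over nine tubes (10^-1 to 10^-9). Each tube received a suspension of stock culture diluted in BHI. Tubes were kept 24 h at 37 °C, and growth was judged by turbidity.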

Assay [3] concerns Candida albicans. Description: Antifungal activity against Candida albicans ATCC 2091 after 24 hrs by broth microdilution method. The following applies: ATCC 2091, 24 h. Put shortly: as §1
In a further assay the test system is Pseudomonas aeruginosa. The assay is described as follows: Antibacterial activity against Pseudomonas aeruginosa ATCC 25619 after 24 hrs by broth microdilution method. The following applies: ATCC 25619, 24 h. The gist of the method: (§2)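 Broth dilution MIC, with ciprofloxacin as the comparator. Nine […] serial dilutions of each drug (10^-1 to 10^-9) were made in brain heart infusion (BHI) broth. Stock culture was diluted into BHI, and this suspension was added to each dilution tube. Tubes were incubated 24 h at 37 °C, and the MIC was read by turbidity.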

The subject of the next assay is Escherichia coli. The assay is described as follows: Antibacterial activity against Escherichia coli ATCC 25922 after 24 hrs by broth microdilution method. The following applies: ATCC 25922, 24 h. The gist of the method:
as §2

The next assay relates to Enterococcus faecalis. The assay is described as follows: Antibacterial activity against Enterococcus faecalis ATCC 35550 after 24 hrs by broth microdilution method. The following applies: ATCC 35550, 24 h. The gist of the method: as §2
In a further assay the test system is Staphylococcus aureus. The assay is described as follows: Antibacterial activity against Staphylococcus aureus ATCC 12598 after 24 hrs by broth microdilution method. The following applies: ATCC 12598, 24 h. Put shortly:
as §2

Assay [4] has as its system Candida albicans. Description: Ratio of fluconazole MIC to compound MIC for Candida albicans ATCC 2091 after 24 hrs by broth microdilution method.

Turning to `CCOC(=O)C(Cc1ccc(OCc2cc(=O)oc3cc(C)cc(C)c23)cc1)NC(=O)c1ccccc1` (stereo unspecified), in the assay on Aspergillus niger [1], the Ratio stood at 40. For the same compound, the MIC (in general, the lowest concentration found to suppress growth) in the assay on Aspergillus niger [2] is 0.2 µg/mL (≈ 0.4 µM); against Candida albicans [3], 1.6 µg/mL (≈ 3.2 µM); against Pseudomonas aeruginosa it was 100 µg/mL (≈ 200 µM); with Escherichia coli, 100 µg/mL (≈ 200 µM); with Enterococcus faecalis, 0.2 µg/mL (≈ 0.4 µM).

With `CCOC(=O)C(Cc1ccc(OCc2cc(=O)oc3c2ccc2ccccc23)cc1)NC(=O)c1ccccc1` (stereo unspecified), the Ratio in the assay with Aspergillus niger [1] was determined as 40. The MIC with Aspergillus niger [2] stood at 0.2 µg/mL (≈ 0.383 µM); against Candida albicans [3] it was 12.5 µg/mL (≈ 24 µM); in the assay on Pseudomonas aeruginosa, 100 µg/mL (≈ 192 µM); in the assay with Escherichia coli, 100 µg/mL (≈ 192 µM); against Enterococcus faecalis, 0.2 µg/mL (≈ 0.383 µM); in the assay with Staphylococcus aureus, 50 µg/mL (≈ 95.9 µM).

As to `CCOC(=O)C(Cc1ccc(OCc2cc(=O)oc3ccc4ccccc4c23)cc1)NC(=O)c1ccccc1` (stereo unspecified), the Ratio in the assay with Aspergillus niger [1] was 40. Besides, the MIC in the assay with Aspergillus niger [2] was 0.2 µg/mL (≈ 0.383 µM); in the assay on Candida albicans [3], 1.6 µg/mL (≈ 3.07 µM); in the assay with Escherichia coli, 100 µg/mL (≈ 192 µM); against Enterococcus faecalis it was 0.4 µg/mL (≈ 0.767 µM).

For the compound `CCOC(=O)c1cc(O)c(OCc2cc(=O)oc3ccc(C)cc23)c(O)c1`, the MIC came out at 100 µg/mL (≈ 270 µM) in the assay with Aspergillus niger [2]; 100 µg/mL (≈ 270 µM) in the assay on Candida albicans [3]; 100 µg/mL (≈ 270 µM) against Pseudomonas aeruginosa; 100 µg/mL (≈ 270 µM) against Escherichia coli; 0.2 µg/mL (≈ 0.54 µM) against Enterococcus faecalis; 1.6 µg/mL (≈ 4.32 µM) against Staphylococcus aureus.

As to `CCOC(=O)C(Cc1ccc(OCc2cc(=O)oc3ccc(C)cc23)cc1)NC(=O)c1ccccc1` (stereo unspecified), the Ratio with Aspergillus niger [1] is 40; with Candida albicans [4], 80. The minimum inhibitory concentration (MIC) against Aspergillus niger [2] is 0.2 µg/mL (≈ 0.412 µM); against Candida albicans [3], 0.2 µg/mL (≈ 0.412 µM); against Pseudomonas aeruginosa, 100 µg/mL (≈ 206 µM); against Escherichia coli, 100 µg/mL (≈ 206 µM); against Enterococcus faecalis it was 0.8 µg/mL (≈ 1.65 µM); in the assay with Staphylococcus aureus it was 100 µg/mL (≈ 206 µM).

As for `CCOC(=O)C(Cc1ccc(OCc2cc(=O)oc3c(C)c(C)ccc23)cc1)NC(=O)c1ccccc1` (stereo unspecified), in the assay on Aspergillus niger [1], the Ratio is recorded as 40. Also, the MIC in the assay on Aspergillus niger [2] worked out at 0.2 µg/mL (≈ 0.4 µM); against Candida albicans [3] it was 0.8 µg/mL (≈ 1.6 µM); against Pseudomonas aeruginosa, 100 µg/mL (≈ 200 µM); in the assay with Escherichia coli, 100 µg/mL (≈ 200 µM); with Enterococcus faecalis, 0.2 µg/mL (≈ 0.4 µM); against Staphylococcus aureus, 100 µg/mL (≈ 200 µM).

On to `CCOC(=O)c1cc(O)c(OCc2cc(=O)oc3cc(Cl)ccc23)c(O)c1`, for which the MIC turned out to be 100 µg/mL (≈ 256 µM) with Aspergillus niger [2]; 100 µg/mL (≈ 256 µM) with Candida albicans [3]; 100 µg/mL (≈ 256 µM) in the assay on Pseudomonas aeruginosa; 100 µg/mL (≈ 256 µM) against Escherichia coli; 3.12 µg/mL (≈ 8 µM) in the assay with Enterococcus faecalis; 12.5 µg/mL (≈ 32 µM) in the assay with Staphylococcus aureus.

Consider `CCOC(=O)C(Cc1ccc(OCc2cc(=O)oc3cc(Cl)ccc23)cc1)NC(=O)c1ccccc1` (stereo unspecified), for which the Ratio with Aspergillus niger [1] stood at 40. Besides, the MIC against Aspergillus niger [2] was found to be 0.2 µg/mL (≈ 0.395 µM); against Candida albicans [3], 50 µg/mL (≈ 98.8 µM); in the assay with Pseudomonas aeruginosa, 100 µg/mL (≈ 198 µM); with Enterococcus faecalis it was 0.2 µg/mL (≈ 0.395 µM).

In the case of `CCOC(=O)c1cc(O)c(OCc2cc(=O)oc3ccc(OC)cc23)c(O)c1`, the MIC against Aspergillus niger [2] is 100 µg/mL (≈ 259 µM); in the assay on Candida albicans [3], 100 µg/mL (≈ 259 µM); against Pseudomonas aeruginosa it was 100 µg/mL (≈ 259 µM); in the assay with Escherichia coli it was 100 µg/mL (≈ 259 µM); with Enterococcus faecalis, 0.2 µg/mL (≈ 0.518 µM); with Staphylococcus aureus, 0.8 µg/mL (≈ 2.07 µM).

In the case of `CCOC(=O)c1cc(O)c(OCc2cc(=O)oc3cc(OC)ccc23)c(O)c1`, the MIC amounted to 100 µg/mL (≈ 259 µM) in the assay with Aspergillus niger [2]; 100 µg/mL (≈ 259 µM) against Candida albicans [3]; 100 µg/mL (≈ 259 µM) against Pseudomonas aeruginosa; 100 µg/mL (≈ 259 µM) in the assay with Escherichia coli; 0.8 µg/mL (≈ 2.07 µM) against Enterococcus faecalis; 1.6 µg/mL (≈ 4.14 µM) against Staphylococcus aureus.

For `OC(Cn1cncn1)(Cn1cncn1)c1ccc(F)cc1F` [FLUCONAZOLE], the MIC against Aspergillus niger [2] was determined as 8 µg/mL (≈ 26.1 µM); against Candida albicans [3], 16 µg/mL (≈ 52.2 µM).

As for `CCOC(=O)c1cc(O)c(OCc2cc(=O)oc3cc(C)ccc23)c(O)c1`, the MIC worked out at 100 µg/mL (≈ 270 µM) in the assay with Aspergillus niger [2]; 100 µg/mL (≈ 270 µM) against Candida albicans [3]; 100 µg/mL (≈ 270 µM) in the assay on Pseudomonas aeruginosa; 100 µg/mL (≈ 270 µM) against Escherichia coli; 0.2 µg/mL (≈ 0.54 µM) against Enterococcus faecalis; 12.5 µg/mL (≈ 33.8 µM) against Staphylococcus aureus.

As for `O=C(O)c1cn(C2CC2)c2cc(N3CCNCC3)c(F)cc2c1=O` [CIPROFLOXACIN], the MIC against Enterococcus faecalis and with Staphylococcus aureus was 2 µg/mL (≈ 6.04 µM) in each case.

`CCOC(=O)C(Cc1ccc(OCc2cc(=O)oc3ccc(Cl)cc23)cc1)NC(=O)c1ccccc1` (stereo unspecified): in the assay with Aspergillus niger [1], the Ratio was 40. Also, the MIC was 0.2 µg/mL (≈ 0.395 µM) against Aspergillus niger [2]; 50 µg/mL (≈ 98.8 µM) in the assay with Candida albicans [3]; 100 µg/mL (≈ 198 µM) with Pseudomonas aeruginosa; 0.2 µg/mL (≈ 0.395 µM) in the assay on Enterococcus faecalis; 100 µg/mL (≈ 198 µM) against Staphylococcus aureus.

In the case of `CCOC(=O)c1cc(O)c(OCc2cc(=O)oc3ccc(Cl)cc23)c(O)c1`, the MIC against Aspergillus niger [2] is 100 µg/mL (≈ 256 µM); in the assay on Candida albicans [3] it was 100 µg/mL (≈ 256 µM); with Pseudomonas aeruginosa it was 100 µg/mL (≈ 256 µM); against Escherichia coli, 100 µg/mL (≈ 256 µM); against Enterococcus faecalis, 0.2 µg/mL (≈ 0.512 µM); against Staphylococcus aureus, 0.4 µg/mL (≈ 1.02 µM).

For the compound `CCOC(=O)c1cc(O)c(OCc2cc(=O)oc3c(C)c(C)ccc23)c(O)c1`, the MIC in the assay with Aspergillus niger [2] was 100 µg/mL (≈ 260 µM); against Candida albicans [3] it was 100 µg/mL (≈ 260 µM); with Pseudomonas aeruginosa, 100 µg/mL (≈ 260 µM); with Escherichia coli, 100 µg/mL (≈ 260 µM); in the assay with Enterococcus faecalis, 0.2 µg/mL (≈ 0.52 µM); against Staphylococcus aureus, 0.2 µg/mL (≈ 0.52 µM).

Take `CCOC(=O)C(Cc1ccc(OCc2cc(=O)oc3cc(OC)ccc23)cc1)NC(=O)c1ccccc1` (stereo unspecified): the values for the Ratio in the assay with Aspergillus niger [1] and in the assay on Candida albicans [4] were 40 and 80, respectively. Moreover, the MIC is 0.2 µg/mL (≈ 0.399 µM) in the assay with Aspergillus niger [2]; 0.2 µg/mL (≈ 0.399 µM) against Candida albicans [3]; 100 µg/mL (≈ 199 µM) with Pseudomonas aeruginosa; 100 µg/mL (≈ 199 µM) against Escherichia coli; 0.8 µg/mL (≈ 1.6 µM) in the assay on Enterococcus faecalis; 100 µg/mL (≈ 199 µM) against Staphylococcus aureus.

As to `CCOC(=O)C(Cc1ccc(OCc2cc(=O)oc3ccc(OC)cc23)cc1)NC(=O)c1ccccc1` (stereo unspecified), the Ratio in the assay with Aspergillus niger [1] is on record as 40; in the assay on Candida albicans [4] it was 80. Also, the MIC turned out to be 0.2 µg/mL (≈ 0.399 µM) with Aspergillus niger [2]; 0.2 µg/mL (≈ 0.399 µM) with Candida albicans [3]; 100 µg/mL (≈ 199 µM) against Pseudomonas aeruginosa; 100 µg/mL (≈ 199 µM) with Escherichia coli; 0.4 µg/mL (≈ 0.798 µM) against Enterococcus faecalis; 100 µg/mL (≈ 199 µM) in the assay on Staphylococcus aureus.

For the compound `CCOC(=O)C(Cc1ccc(OCc2cc(=O)oc3cc(C)ccc23)cc1)NC(=O)c1ccccc1` (stereo unspecified), the Ratio is reported as 40 with Aspergillus niger [1] and 80 in the assay with Candida albicans [4]. The MIC was 0.2 µg/mL (≈ 0.412 µM) in the assay with Aspergillus niger [2]; 0.2 µg/mL (≈ 0.412 µM) against Candida albicans [3]; 100 µg/mL (≈ 206 µM) against Pseudomonas aeruginosa; 100 µg/mL (≈ 206 µM) with Escherichia coli; 0.8 µg/mL (≈ 1.65 µM) against Enterococcus faecalis.

Take `CCOC(=O)c1cc(O)c(OCc2cc(=O)oc3ccc4ccccc4c23)c(O)c1`: the MIC in the assay with Aspergillus niger [2] was determined as 100 µg/mL (≈ 246 µM); with Candida albicans [3] it was 100 µg/mL (≈ 246 µM); in the assay on Pseudomonas aeruginosa it was 100 µg/mL (≈ 246 µM); against Escherichia coli, 100 µg/mL (≈ 246 µM); with Enterococcus faecalis, 0.2 µg/mL (≈ 0.492 µM); against Staphylococcus aureus, 0.4 µg/mL (≈ 0.984 µM).

With `CCOC(=O)c1cc(O)c(OCc2cc(=O)oc3c2ccc2ccccc23)c(O)c1`, the MIC against Aspergillus niger [2] worked out at 100 µg/mL (≈ 246 µM); in the assay on Candida albicans [3] it was 100 µg/mL (≈ 246 µM); with Pseudomonas aeruginosa, 100 µg/mL (≈ 246 µM); in the assay on Escherichia coli it was 100 µg/mL (≈ 246 µM); in the assay with Enterococcus faecalis, 0.2 µg/mL (≈ 0.492 µM); against Staphylococcus aureus it was 1.6 µg/mL (≈ 3.94 µM).

Regarding `CCOC(=O)c1cc(O)c(OCc2cc(=O)oc3cc(C)cc(C)c23)c(O)c1`, the MIC in the assay with Aspergillus niger [2] was determined as 100 µg/mL (≈ 260 µM); in the assay on Candida albicans [3], 100 µg/mL (≈ 260 µM); against Pseudomonas aeruginosa it was 100 µg/mL (≈ 260 µM); with Escherichia coli, 100 µg/mL (≈ 260 µM); in the assay on Enterococcus faecalis, 0.2 µg/mL (≈ 0.52 µM); in the assay with Staphylococcus aureus it was 0.8 µg/mL (≈ 2.08 µM).
